# Results pooled from the literature.
# Cell line: NCI-H460
# Read-out: cell growth or viability
Compound,method,concentration,time,quantity,result
COc1ccc(C(=O)/C=C/c2cc3c(cc2Br)OCO3)cc1S(N)(=O)=O,SRB,,48 h,GI50,4000 nM
COc1ccc(-c2ccc(-c3ccc(C(=N)N)nc3)s2)cc1,SRB,,,GI50,520 nM
COc1ccc(C(=O)/C=C/c2cccc3ccccc23)cc1S(N)(=O)=O,SRB,10 µM,,inhibition,98%
COc1ccc(-c2ccc(-c3ccc(C(=N)N)nc3)s2)cc1Cl,SRB,,,GI50,1800 nM
S=C([S][Au-][P+](CCCCCC[P+]([Au-][S]C(=S)n1cccn1)(c1ccccc1)c1ccccc1)(c1ccccc1)c1ccccc1)n1cccn1,SRB,,,GI50,1430 nM
C=CC(=O)Nc1cc(Nc2nc(N3CCc4sccc4C3)c3cccnc3n2)c(OC)cc1N(C)C,MTT,,,IC50,> 50000 nM
COc1ccccc1/C=C/C(=O)c1ccc(OC)c(S(N)(=O)=O)c1,SRB,,48 h,GI50,2100 nM
C=CC(=O)Nc1cc(Nc2nc(N3CCc4sccc4C3)c3cccnc3n2)c(OC)cc1N1CCSCC1,MTT,,,IC50,229 nM
c1ccc2cc(Cn3cc[n+](Cc4ccc5ccccc5c4)c3)ccc2c1,SRB,,,TGI,10400 nM
C=CC(=O)Nc1cc(Nc2nc(N3CCc4sccc4C3)c3cccnc3n2)c(OC)cc1N1CCC(N(C)C)CC1,MTT,,,IC50,558 nM
COc1ccc(C(=O)/C=C/c2ccc3ccccc3c2)cc1S(N)(=O)=O,SRB,,48 h,GI50,3000 nM
CCCc1n(Cc2ccc3ccccc3n2)cc[n+]1Cc1ccc2ccccc2c1,SRB,,,TGI,10600 nM
COc1ccc(C(=O)/C=C/c2cccc(Cl)c2)cc1S(N)(=O)=O,SRB,10 µM,,inhibition,97%
C=C(c1ccc(C(=O)O)cc1)c1cc2c(cc1C)C(C)(C)CCC2(C)C,MTT,,72 h,EC50,52000 nM
C=CC(=O)Nc1cc(Nc2nc(N3CCc4sccc4C3)c3cccnc3n2)c(OC)cc1N1CCN(C(C)=O)CC1,MTT,,,IC50,> 50000 nM
COc1ccc(C(=O)/C=C/c2cccc(Cl)c2Cl)cc1S(N)(=O)=O,SRB,,48 h,GI50,1900 nM
C=C(Cl)C(=O)Nc1cc(Nc2nc(N3CCSCC3)c3sccc3n2)c(OC)cc1N(C)CCN(C)C,MTT,,,IC50,1320 nM
CCc1n(Cc2ccc3ccccc3n2)cc[n+]1Cc1ccc2ccccc2n1,SRB,,,TGI,11900 nM
C=CC(=O)Nc1cccc(Oc2nc(Nc3ccc(N4CCN(C)CC4)cc3)nc3ccsc23)c1,MTT,,,IC50,642 nM
CCCc1n(Cc2ccc3ccccc3n2)cc[n+]1Cc1ccc2ccccc2n1,SRB,,,TGI,11700 nM
